# Test results reported in ChEMBL document CHEMBL3044760, “Synthesis and insecticidal activity of heptafluoroisopropyl-containing benzoylphenylurea structures” (2010).
# Calls of active or inactive are those of the source. The rule behind the calls is not given here.
# How the values were obtained:
# Mythimna separata [1] = assay: Insecticidal activity against Mythimna separata (Oriental armyworm) second-instar larvae reared on compound pre-treated corn disks assessed as larval mortality at 10 mg/L measured 7 days post compound treatment by leaf-dip method; type: functional
# How it was run: (§1)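 Leaf-dip: corn disks dipped 5 s in test solution, air-dried on filter paper, set on agar in 7 cm Petri dishes, with water-dipped disks as controls. Ten second-instar larvae per disk; dishes sealed with ventilated lids and stored inverted. Mortality scored at 7 days and corrected by Abbott's formula when needed. Diflubenzuron run under the same conditions.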
# Mythimna separata [2] = assay: Insecticidal activity against Mythimna separata (Oriental armyworm) second-instar larvae reared on compound pre-treated corn disks assessed as larval mortality at 5 mg/L measured 7 days post compound treatment by leaf-dip method; type: functional; how it was run: as §1
# Mythimna separata [3] = assay: Insecticidal activity against Mythimna separata (Oriental armyworm) second-instar larvae reared on compound pre-treated corn disks assessed as larval mortality at 0.125 mg/L measured 7 days post compound treatment by leaf-dip method; type: functional; how it was run: as §1
# Mythimna separata [4] = assay: Insecticidal activity against Mythimna separata (Oriental armyworm) second-instar larvae reared on compound pre-treated corn disks assessed as larval mortality at 0.25 mg/L measured 7 days post compound treatment by leaf-dip method; type: functional; how it was run: as §1
# Plutella xylostella = assay: Insecticidal activity against Plutella xylostella (diamondback moth) […] using 5% compound EC formulation at 37.5 g of ai/ha measured after 7 days field trial; type: functional
# Bemisia tabaci [5] = assay: Insecticidal activity against Bemisia tabaci (sweet potato whitefly) nymphs assessed as effect on larval pupation; type: functional, organism-based
# Spodoptera littoralis [6] = assay: Insecticidal activity against Spodoptera littoralis worm third-instar larvae grown on compound pre-treated caster bean leaves assessed as larval weight gain at 0.5 mg of ai/L measured 8 days post compound treatment relative to untreated control; type: functional
# Spodoptera littoralis [7] = assay: Insecticidal activity against Spodoptera littoralis worm third-instar larvae grown on compound pre-treated caster bean leaves assessed as larval weight gain at 0.25 mg of ai/L measured 8 days post compound treatment relative to untreated control; type: functional
# Spodoptera littoralis [8] = assay: Insecticidal activity against Spodoptera littoralis worm third-instar larvae grown on compound pre-treated caster bean leaves assessed as larval mortality at 0.5 mg of ai/L measured 8 days post compound treatment; type: functional
# How it was run: (§2)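 Castor bean leaves treated at 0.25 or 0.5 mg ai/L formulation and fed to S. littoralis third instars (11 ± 1 mg) for 4 days, then moved to untreated leaves for 4 more days. Larval mortality scored at day 4 and day 8.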
# Spodoptera littoralis [9] = assay: Insecticidal activity against Spodoptera littoralis worm third-instar larvae grown on compound pre-treated caster bean leaves assessed as larval mortality at 0.25 mg of ai/L measured 8 days post compound treatment; type: functional; how it was run: as §2
# Pieris rapae = assay: Insecticidal activity against imported cabbage worm measured 7 days after application of compound at 2000 diluent 5% EC; type: functional, organism-based
# Cnaphalocrocis medinalis = assay: Insecticidal activity against rice leaf roller third-instar larvae using 5% compound EC formulation at 25 g of ai/ha measured after 10 days field plot trial; type: functional, organism-based
# Spodoptera littoralis [10] = assay: Insecticidal activity against Spodoptera littoralis worm third-instar larvae grown on compound pre-treated caster bean leaves assessed as larval mortality at 0.5 mg of ai/L measured 4 days post compound treatment; type: functional; how it was run: as §2
# Spodoptera littoralis [11] = assay: Insecticidal activity against Spodoptera littoralis worm third-instar larvae grown on compound pre-treated caster bean leaves assessed as larval mortality at 0.25 mg of ai/L measured 4 days post compound treatment; type: functional; how it was run: as §2
# Mythimna separata [12] = assay: Insecticidal activity against Mythimna separata (Oriental armyworm) second-instar larvae reared on compound pre-treated corn disks assessed as larval mortality at 62.5 mg/L measured 7 days post compound treatment by leaf-dip method; type: functional; how it was run: as §1
# Mythimna separata [13] = assay: Insecticidal activity against Mythimna separata (Oriental armyworm) second-instar larvae reared on compound pre-treated corn disks assessed as larval mortality at 31.25 mg/L measured 7 days post compound treatment by leaf-dip method; type: functional; how it was run: as §1
# Bemisia tabaci [14] = assay: Insecticidal activity against Bemisia tabaci (sweet potato whitefly) nymphs assessed as suppression of larval pupation at 0.3 mg of ai/ha; type: functional, organism-based
# Spodoptera littoralis [15] = assay: Insecticidal activity against Spodoptera littoralis worm third-instar larvae grown on compound pre-treated caster bean leaves assessed as larval weight gain at 0.5 mg of ai/L as Rimon EC formulation measured 8 days post compound treatment relative to untreated control; type: functional
# Spodoptera littoralis [16] = assay: Insecticidal activity against Spodoptera littoralis worm third-instar larvae grown on compound pre-treated caster bean leaves assessed as larval mortality at 0.5 mg of ai/L as Rimon EC formulation measured 8 days post compound treatment; type: functional; how it was run: as §2
# Spodoptera littoralis [17] = assay: Insecticidal activity against Spodoptera littoralis worm third-instar larvae grown on compound pre-treated caster bean leaves assessed as larval mortality at 0.5 mg of ai/L as Rimon EC formulation measured 4 days post compound treatment; type: functional; how it was run: as §2
# Mythimna separata [18] = assay: Insecticidal activity against Mythimna separata (Oriental armyworm) second-instar larvae reared on compound pre-treated corn disks assessed as larval mortality at 50 mg/L measured 7 days post compound treatment by leaf-dip method; type: functional; how it was run: as §1
# Mythimna separata [19] = assay: Insecticidal activity against Mythimna separata (Oriental armyworm) second-instar larvae reared on compound pre-treated corn disks assessed as larval mortality at 15.625 mg/L measured 7 days post compound treatment by leaf-dip method; type: functional; how it was run: as §1
# Mythimna separata [20] = assay: Insecticidal activity against Mythimna separata (Oriental armyworm) second-instar larvae reared on compound pre-treated corn disks assessed as larval mortality at 12.5 mg/L measured 7 days post compound treatment by leaf-dip method; type: functional; how it was run: as §1
smiles,measurement,setting,value
O=C(NC(=O)c1ccccc1Cl)Nc1ccc(C(F)(C(F)(F)F)C(F)(F)F)cc1,mortality at 10 µg/mL,Mythimna separata [1],100%
same,mortality at 5 µg/mL,Mythimna separata [2],66.9%
Cc1cc(C(F)(C(F)(F)F)C(F)(F)F)cc(C)c1NC(=O)NC(=O)c1c(F)cccc1F,mortality at 0.125 µg/mL,Mythimna separata [3],50%
same,mortality at 0.25 µg/mL,Mythimna separata [4],80%
same,Activity,Plutella xylostella,>92%
same,Activity,Bemisia tabaci [5],inactive
same,Activity,Spodoptera littoralis [6],31%
same,Activity,Spodoptera littoralis [7],45%
same,mortality,Spodoptera littoralis [8],78%
same,mortality,Spodoptera littoralis [9],36%
same,Activity,Pieris rapae,Active
same,Activity,Cnaphalocrocis medinalis,Active
same,mortality,Spodoptera littoralis [10],18%
same,mortality,Spodoptera littoralis [11],8%
Cc1ccc(NC(=O)NC(=O)c2c(F)cccc2F)c(C(F)(C(F)(F)F)C(F)(F)F)c1,mortality at 62.5 µg/mL,Mythimna separata [12],100%
same,mortality at 31.25 µg/mL,Mythimna separata [13],93.3%
O=C(NC(=O)c1c(F)cccc1F)Nc1ccc(C(F)(C(F)(F)F)C(F)(F)F)cc1F,mortality at 0.125 µg/mL,Mythimna separata [3],63.3%
same,mortality at 0.25 µg/mL,Mythimna separata [4],100%
O=C(NC(=O)c1c(F)cccc1F)Nc1ccc(OC(F)(F)C(F)OC(F)(F)F)c(Cl)c1 (stereo unspecified) [NOVALURON],Activity,Bemisia tabaci [14],Active
same,Activity,Spodoptera littoralis [15],44%
same,mortality,Spodoptera littoralis [16],78%
same,mortality,Spodoptera littoralis [17],6%
Cc1cc(C(F)(C(F)(F)F)C(F)(F)F)cc(C)c1NC(=O)NC(=O)c1ccccc1Cl,mortality at 10 µg/mL,Mythimna separata [1],69.1%
same,mortality at 50 µg/mL,Mythimna separata [18],100%
O=C(NC(=O)c1c(F)cccc1F)Nc1ccc(Br)cc1C(F)(C(F)(F)F)C(F)(F)F,mortality at 15.625 µg/mL,Mythimna separata [19],56.6%
same,mortality at 31.25 µg/mL,Mythimna separata [13],100%
O=C(NC(=O)c1c(F)cccc1F)Nc1c(F)cc(C(F)(C(F)(F)F)C(F)(F)F)cc1F,mortality at 0.125 µg/mL,Mythimna separata [3],62.7%
same,mortality at 0.25 µg/mL,Mythimna separata [4],100%
O=C(NC(=O)c1c(F)cccc1F)Nc1ccc(C(F)(C(F)(F)F)C(F)(F)F)c(Cl)c1,mortality at 15.625 µg/mL,Mythimna separata [19],86.6%
same,mortality at 31.25 µg/mL,Mythimna separata [13],100%
O=C(NC(=O)c1ccccc1)Nc1ccc(C(F)(C(F)(F)F)C(F)(F)F)cc1,mortality at 10 µg/mL,Mythimna separata [1],68.1%
same,mortality at 12.5 µg/mL,Mythimna separata [20],100%
same,Activity,Bemisia tabaci [5],inactive
same,Activity,Spodoptera littoralis [6],94%
same,Activity,Spodoptera littoralis [7],69%
same,mortality,Spodoptera littoralis [8],22%
same,mortality,Spodoptera littoralis [9],14%
same,mortality,Spodoptera littoralis [10],18%
same,mortality,Spodoptera littoralis [11],8%
O=C(NC(=O)c1c(F)cccc1F)Nc1ccc(Cl)cc1 [DIFLUBENZURON],mortality at 0.125 µg/mL,Mythimna separata [3],69.5%
same,mortality at 0.25 µg/mL,Mythimna separata [4],100%
O=C(NC(=O)c1c(F)cccc1F)Nc1ccc(C(F)(C(F)(F)F)C(F)(F)F)cc1Cl,mortality at 15.625 µg/mL,Mythimna separata [19],20%
same,mortality at 31.25 µg/mL,Mythimna separata [13],100%
O=C(NC(=O)c1c(F)cccc1F)Nc1ccc(C(F)(C(F)(F)F)C(F)(F)F)c(Br)c1,mortality at 15.625 µg/mL,Mythimna separata [19],46.6%
same,mortality at 31.25 µg/mL,Mythimna separata [13],100%
O=C(NC(=O)c1c(F)cccc1F)Nc1ccc(C(F)(C(F)(F)F)C(F)(F)F)cc1,mortality at 15.625 µg/mL,Mythimna separata [19],43.3%
same,mortality at 31.25 µg/mL,Mythimna separata [13],100%
Cc1cc(C(F)(C(F)(F)F)C(F)(F)F)ccc1NC(=O)NC(=O)c1c(F)cccc1F,mortality at 15.625 µg/mL,Mythimna separata [19],56.6%
same,mortality at 31.25 µg/mL,Mythimna separata [13],100%
COc1ccc(NC(=O)NC(=O)c2c(F)cccc2F)c(C(F)(C(F)(F)F)C(F)(F)F)c1,mortality at 62.5 µg/mL,Mythimna separata [12],100%
same,mortality at 31.25 µg/mL,Mythimna separata [13],86.6%
